Laboratory results as given in ChEMBL document CHEMBL1137103, “4-Acylamino-and 4-ureidobenzamides as melanin-concentrating hormone (MCH) receptor 1 antagonists” (Bioorg Med Chem Lett, 2004).

Legend:
[1] = target: T1, Melanin-concentrating hormone receptor 1 (Homo sapiens, UniProt Q99705); assay: Binding affinity against human Melanin-concentrating hormone receptor 1 stably transfected CHO cells was determined using [125I]MCH as radioligand; type: cell-based
Summary of the method: (§1)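 Whole-cell binding in CHO cells expressing the human receptor with [125I]-MCH tracer. Nonspecific binding defined with 1 µM MCH. IC50 values from displacement by various concentrations of test compound.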

[2] = target: T2, Melanin-concentrating hormone receptor 2 (Homo sapiens, UniProt Q969V1); assay: Binding affinity against human Melanin-concentrating hormone receptor 2 stably transfected CHO cells was determined using [125I]MCH as radioligand; type: cell-based; summary of the method: as §1
[3] = target: T1, Melanin-concentrating hormone receptor 1; assay: Antagonistic activity against human Melanin-concentrating hormone receptor 1 stably transfected CHO cells was determined using IP3 assay; type: functional, cell-based
Summary of the method: (§2)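 CHO whole cells expressing the human receptor, labelled with 5 µCi [3H]-myo-inositol in inositol-free culture medium. Phosphatidylinositol turnover stimulated by submaximal MCH in the presence of increasing ligand concentrations. Generated [3H]-inositol phosphates purified on anion-exchange resin; IC50 derived.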

[4] = target: T2, Melanin-concentrating hormone receptor 2; assay: Antagonistic activity against human Melanin-concentrating hormone receptor 2 stably transfected CHO cells was determined using IP3 assay; type: functional, cell-based; summary of the method: as §2
[5] = target: T1, Melanin-concentrating hormone receptor 1; assay: Binding affinity against human Melanin-concentrating hormone receptor 1 stably transfected CHO cells was determined using scintillation proximity assay (SPA); type: cell-based
Summary of the method: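 Scintillation proximity binding with CHO membranes incubated with PEI-treated WGA-coupled PVT SPA beads and tracer over various test-compound concentrations. Nonspecific binding defined with 1 µM MCH; IC50 derived.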

[6] = Inhibitory activity against Histamine H2 receptor
[7] = Inhibitory activity against Dopamine transporter; parameters: species or system Homo sapiens
[8] = target: D(1A) dopamine receptor (Homo sapiens) (UniProt P21728); assay: Inhibitory activity against Dopamine receptor D1 at 10 uM
[9] = target: D(2) dopamine receptor (Homo sapiens) (UniProt P14416); assay: Inhibitory activity against Dopamine receptor D2 at 10 uM
[10] = target: Mu-type opioid receptor (Homo sapiens) (UniProt P35372); assay: Inhibitory activity against Opioid receptor mu 1 at 10 uM
[11] = target: T3, Adenosine receptor A3 (Homo sapiens) (UniProt P0DMS8); assay: Inhibitory activity against Adenosine A3 receptor at 10 uM
T3 sequence (whole entry): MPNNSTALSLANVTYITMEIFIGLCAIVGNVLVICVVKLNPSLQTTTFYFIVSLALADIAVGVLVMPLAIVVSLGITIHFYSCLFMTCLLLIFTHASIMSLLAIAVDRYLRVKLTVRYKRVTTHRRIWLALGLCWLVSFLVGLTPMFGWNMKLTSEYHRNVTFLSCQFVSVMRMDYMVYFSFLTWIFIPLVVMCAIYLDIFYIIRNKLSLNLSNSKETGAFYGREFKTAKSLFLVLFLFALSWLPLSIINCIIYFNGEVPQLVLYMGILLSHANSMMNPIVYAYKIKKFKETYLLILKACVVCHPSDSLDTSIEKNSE

[12] = target: Sigma non-opioid intracellular receptor 1 (Homo sapiens) (UniProt Q99720); assay: Inhibitory activity against Opioid receptor sigma 1 at 10 uM
[13] = inhibitory activity against sodium channel (site 2) at 10 uM
[14] = target: T4, Muscarinic acetylcholine receptor M1 (Homo sapiens) (UniProt P11229); assay: Inhibitory activity against Muscarinic acetylcholine receptor M1 at 10 uM
T4 sequence (whole entry): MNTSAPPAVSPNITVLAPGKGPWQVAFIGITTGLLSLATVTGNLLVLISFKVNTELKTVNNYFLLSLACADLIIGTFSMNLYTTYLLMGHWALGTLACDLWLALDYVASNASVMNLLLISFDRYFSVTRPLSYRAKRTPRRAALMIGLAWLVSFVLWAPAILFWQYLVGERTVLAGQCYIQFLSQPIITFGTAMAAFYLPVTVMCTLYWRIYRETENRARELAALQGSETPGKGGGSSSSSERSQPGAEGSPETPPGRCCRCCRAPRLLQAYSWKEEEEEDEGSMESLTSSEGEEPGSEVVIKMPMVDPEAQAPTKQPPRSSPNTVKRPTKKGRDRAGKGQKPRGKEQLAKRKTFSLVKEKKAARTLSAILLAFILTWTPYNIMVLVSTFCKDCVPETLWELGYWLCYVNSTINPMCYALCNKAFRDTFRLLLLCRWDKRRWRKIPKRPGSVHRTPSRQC

[15] = target: T5, Muscarinic acetylcholine receptor M2 (Homo sapiens) (UniProt P08172); assay: Inhibitory activity against Muscarinic acetylcholine receptor M2 at 10 uM
T5 sequence (whole entry): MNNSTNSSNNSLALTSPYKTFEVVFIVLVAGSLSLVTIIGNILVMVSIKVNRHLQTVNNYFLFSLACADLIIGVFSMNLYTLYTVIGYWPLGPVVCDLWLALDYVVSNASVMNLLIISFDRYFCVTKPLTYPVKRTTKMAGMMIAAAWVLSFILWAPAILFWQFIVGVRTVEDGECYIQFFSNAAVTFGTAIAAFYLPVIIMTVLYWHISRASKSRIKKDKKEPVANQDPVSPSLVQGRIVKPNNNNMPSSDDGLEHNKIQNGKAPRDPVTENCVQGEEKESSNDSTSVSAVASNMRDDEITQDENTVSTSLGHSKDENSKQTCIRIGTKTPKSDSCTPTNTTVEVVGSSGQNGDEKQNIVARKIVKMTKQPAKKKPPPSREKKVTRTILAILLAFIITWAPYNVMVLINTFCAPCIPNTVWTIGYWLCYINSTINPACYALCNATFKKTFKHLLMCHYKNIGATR

[16] = target: Sodium-dependent noradrenaline transporter (Homo sapiens) (UniProt P23975); assay: Inhibitory activity against Norepinephrine transporter at 10 uM
[17] = Inhibitory activity against 5-hydroxytryptamine 2A receptor
[18] = Inhibitory activity against 5-hydroxytryptamine 2C receptor

T1 sequence (Q99705 whole entry): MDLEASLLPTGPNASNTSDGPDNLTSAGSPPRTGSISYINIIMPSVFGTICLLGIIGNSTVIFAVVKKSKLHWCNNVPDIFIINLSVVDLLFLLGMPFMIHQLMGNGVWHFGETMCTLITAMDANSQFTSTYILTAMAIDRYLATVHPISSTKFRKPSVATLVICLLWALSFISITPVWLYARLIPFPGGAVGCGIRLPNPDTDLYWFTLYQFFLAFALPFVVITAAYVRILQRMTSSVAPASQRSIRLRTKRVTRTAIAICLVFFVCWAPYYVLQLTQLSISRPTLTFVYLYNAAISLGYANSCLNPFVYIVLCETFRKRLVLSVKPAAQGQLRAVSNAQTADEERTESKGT
T2 sequence (Q969V1 whole entry): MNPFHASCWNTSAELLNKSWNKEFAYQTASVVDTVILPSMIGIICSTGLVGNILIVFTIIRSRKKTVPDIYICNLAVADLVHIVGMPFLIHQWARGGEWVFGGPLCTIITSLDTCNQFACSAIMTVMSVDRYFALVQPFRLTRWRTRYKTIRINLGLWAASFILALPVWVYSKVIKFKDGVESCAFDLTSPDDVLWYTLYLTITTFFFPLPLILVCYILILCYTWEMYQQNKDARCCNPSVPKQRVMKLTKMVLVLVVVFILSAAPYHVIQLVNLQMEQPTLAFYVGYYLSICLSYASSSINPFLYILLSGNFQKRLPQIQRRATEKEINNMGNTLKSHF
D(1A) dopamine receptor (Homo sapiens), sequence (P21728 whole entry): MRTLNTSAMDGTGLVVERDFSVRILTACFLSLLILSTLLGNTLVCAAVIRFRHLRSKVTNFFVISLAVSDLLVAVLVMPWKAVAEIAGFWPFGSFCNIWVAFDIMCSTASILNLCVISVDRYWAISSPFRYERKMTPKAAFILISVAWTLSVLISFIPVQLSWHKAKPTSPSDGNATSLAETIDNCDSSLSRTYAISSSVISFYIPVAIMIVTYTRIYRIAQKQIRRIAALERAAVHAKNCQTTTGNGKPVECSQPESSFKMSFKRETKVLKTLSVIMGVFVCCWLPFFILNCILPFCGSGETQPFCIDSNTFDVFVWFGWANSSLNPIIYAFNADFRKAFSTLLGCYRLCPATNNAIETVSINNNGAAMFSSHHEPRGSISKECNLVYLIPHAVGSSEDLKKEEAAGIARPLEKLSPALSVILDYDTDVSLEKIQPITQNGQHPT
Mu-type opioid receptor (Homo sapiens), sequence (P35372 whole entry): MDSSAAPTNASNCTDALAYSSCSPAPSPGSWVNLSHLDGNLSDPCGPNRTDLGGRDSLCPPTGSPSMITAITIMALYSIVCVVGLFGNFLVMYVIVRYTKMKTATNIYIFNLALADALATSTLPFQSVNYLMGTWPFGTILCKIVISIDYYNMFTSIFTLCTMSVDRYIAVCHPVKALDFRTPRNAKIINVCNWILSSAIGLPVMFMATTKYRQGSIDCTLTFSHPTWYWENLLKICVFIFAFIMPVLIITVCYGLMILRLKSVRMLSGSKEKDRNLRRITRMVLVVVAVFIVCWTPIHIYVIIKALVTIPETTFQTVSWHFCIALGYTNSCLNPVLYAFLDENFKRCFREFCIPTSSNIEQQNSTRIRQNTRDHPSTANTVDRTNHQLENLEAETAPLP
Sodium-dependent noradrenaline transporter (Homo sapiens), sequence (P23975 whole entry): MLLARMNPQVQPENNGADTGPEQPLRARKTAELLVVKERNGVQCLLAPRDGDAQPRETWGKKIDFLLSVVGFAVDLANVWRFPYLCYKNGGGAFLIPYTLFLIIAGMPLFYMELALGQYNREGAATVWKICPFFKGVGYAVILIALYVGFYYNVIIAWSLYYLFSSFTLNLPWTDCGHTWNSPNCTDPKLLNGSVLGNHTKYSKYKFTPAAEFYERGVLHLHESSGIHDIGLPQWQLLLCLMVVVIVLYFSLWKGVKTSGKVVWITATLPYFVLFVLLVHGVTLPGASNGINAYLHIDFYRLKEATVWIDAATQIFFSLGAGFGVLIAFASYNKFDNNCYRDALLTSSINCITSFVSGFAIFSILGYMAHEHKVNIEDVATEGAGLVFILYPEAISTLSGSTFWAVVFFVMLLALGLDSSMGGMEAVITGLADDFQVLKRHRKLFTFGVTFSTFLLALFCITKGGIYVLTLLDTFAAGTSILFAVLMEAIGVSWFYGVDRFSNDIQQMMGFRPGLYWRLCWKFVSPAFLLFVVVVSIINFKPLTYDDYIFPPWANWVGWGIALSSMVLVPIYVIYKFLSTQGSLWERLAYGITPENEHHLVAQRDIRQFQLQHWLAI
D(2) dopamine receptor (Homo sapiens), sequence (P14416 whole entry): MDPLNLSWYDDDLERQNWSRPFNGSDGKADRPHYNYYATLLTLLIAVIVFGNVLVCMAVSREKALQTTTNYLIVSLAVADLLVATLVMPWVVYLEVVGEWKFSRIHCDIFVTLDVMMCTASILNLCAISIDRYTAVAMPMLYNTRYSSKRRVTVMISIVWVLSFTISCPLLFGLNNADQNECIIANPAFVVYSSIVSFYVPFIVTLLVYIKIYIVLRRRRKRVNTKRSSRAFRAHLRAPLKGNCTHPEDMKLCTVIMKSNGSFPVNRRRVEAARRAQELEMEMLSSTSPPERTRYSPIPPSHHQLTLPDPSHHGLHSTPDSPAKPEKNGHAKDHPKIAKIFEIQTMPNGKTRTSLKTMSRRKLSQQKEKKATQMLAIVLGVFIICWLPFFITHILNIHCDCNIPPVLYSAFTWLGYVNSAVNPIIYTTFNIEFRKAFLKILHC
Sigma non-opioid intracellular receptor 1 (Homo sapiens), sequence (Q99720 whole entry): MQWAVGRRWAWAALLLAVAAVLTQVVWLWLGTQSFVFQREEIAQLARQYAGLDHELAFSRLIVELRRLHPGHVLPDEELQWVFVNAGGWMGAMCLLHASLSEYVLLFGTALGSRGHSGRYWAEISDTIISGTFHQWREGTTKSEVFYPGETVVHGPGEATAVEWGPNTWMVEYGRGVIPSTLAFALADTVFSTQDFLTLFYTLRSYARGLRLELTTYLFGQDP

SMILES	IC50 [1] [µM]	IC50 [3] [µM]	IC50 [5] [µM]	further results
COc1cc(NC(=O)c2ccc(-c3ccccc3)cc2)ccc1C(=O)NCCN1CCN(Cc2ccccc2)CC1	0.64			
CCN(CC)CCNC(=O)c1ccc(NC(=O)Nc2ccc(OC(F)(F)F)cc2)cc1	0.06	0.25		IC50 [2]: > 100 µM; IC50 [4]: > 100 µM
CCN(CC)CCNC(=O)c1ccc(NC(=O)Nc2ccc(C#N)cc2)cc1OC			3.2	
CCN(CC)CCNC(=O)c1ccc(NC(=O)Nc2ccc(F)c(Cl)c2)cc1OC			3.9	
CCOc1cc(NC(=O)Nc2ccc(Oc3ccccc3)cc2)ccc1C(=O)NCCN(CC)CC	0.24	1.95		
CCN(CC)CCNC(=O)c1ccc(NC(=O)Nc2ccc(C(F)(F)F)cc2)cc1	0.0053	0.17		
COc1cc(NC(=O)c2ccc(-c3ccccc3)cc2)ccc1C(=O)NCCN(C)C	2.41	12		IC50 [2]: > 100 µM
O=C(Nc1ccc(Oc2ccccc2)cc1)Nc1ccc(C(=O)NCCN2CCN(Cc3ccccc3)CC2)cc1	0.14	5.82		IC50 [2]: 2.88 µM
CCN(CC)CCNC(=O)c1ccc(N2CCN(c3ccc(Oc4ccccc4)cc3)C2=O)cc1OC			> 100	
CCN(CC)CCNC(=O)c1ccc(NC(=O)Nc2ccccc2)cc1OC			> 100	
CCN(CC)CCNC(=O)c1ccc(NC(=O)Nc2ccc(Br)cc2)cc1OC			0.25	
CCN(CC)CCNC(=O)c1ccc(NC(=O)Nc2ccc(C(F)(F)F)cc2)cc1OC	0.02	0.17	0.05	IC50 [2]: > 100 µM
COc1cc(NC(=O)c2ccc(-c3ccccc3)cc2)ccc1C(=O)NCCCN(C)C	0.64	5.29		IC50 [2]: > 100 µM
CCN(CC)CCNC(=O)c1ccc(NC(=O)Nc2cccc(C(F)(F)F)c2)cc1OC			7.9	
CCN(CC)CCNC(=O)c1ccc(-c2noc(-c3ccc(Oc4ccccc4)cc3)n2)cc1	2.45			
COc1cc(NC(=O)Nc2ccccc2Oc2ccccc2)ccc1C(=O)NCCCN1CCCCC1	> 10			
CCN(CC)CCN(C)C(=O)c1ccc(NC(=O)Nc2ccc(Oc3ccccc3)cc2)cc1			11	
CCN1CCCC1CNC(=O)c1ccc(NC(=O)Nc2ccc(Oc3ccccc3)cc2)cc1 (stereo unspecified)	0.25	1.3		IC50 [2]: 6.31 µM
CCN(CC)CCNC(=O)c1ccc(NC(=O)Nc2cccc(SC)c2)cc1OC			4.7	
CCN(CC)CCNC(=O)c1ccc(NC(=O)Nc2ccc(Cl)c(Cl)c2)cc1OC			0.71	
CN(C)CCNC(=O)c1ccc(NC(=O)c2ccc(-c3ccccc3)cc2)cc1	> 100			
COc1cc(NC(=O)Nc2cccc(Oc3ccccc3)c2)ccc1C(=O)NCCCN1CCCCC1	0.02	0.03		IC50 [2]: > 100 µM
CCN1CCCC1CNC(=O)c1ccc(-c2noc(-c3ccc(Oc4ccccc4)cc3)n2)cc1 (stereo unspecified)	1.9			
CCN(CC)CCNC(=O)c1ccc(NC(=O)c2ccc(-c3ccccc3)cc2)cc1OC	0.37			
CCN(CC)CCNC(=O)c1cc(Cl)c(NC(=O)Nc2ccc(Oc3ccccc3)cc2)cc1OC			> 100	

SMILES	IC50 [1] [µM]	IC50 [3] [µM]	IC50 [5] [µM]	further results
COc1cc(NC(=O)Nc2ccc(Nc3ccccc3)cc2)ccc1C(=O)NCCCN1CCCCC1	0.85	1.44		
CCN(CC)CCNC(=O)c1ccc(NC(=O)Nc2ccc(F)cc2)cc1OC			15.8	
CCN(CC)CCNC(=O)c1ccc(NC(=O)N(C)c2ccc(Oc3ccccc3)cc2)cc1OC			5.8	
CCN(CC)CCNC(=O)c1ccc(NC(=O)Nc2cc(OC)cc(OC)c2)cc1OC			18	
CCN(CC)CCNC(=O)c1ccc(NC(=O)Nc2ccc(SC(F)(F)F)cc2)cc1OC			0.2	
CCN(CC)CCNC(=O)c1ccc(NC(=O)Nc2cc(Cl)cc(Cl)c2)cc1OC			4.8	
CCN(CC)CCNC(=O)c1ccc(NC(=O)Nc2ccc(Oc3ccccc3)cc2)cc1			3.5	
CCN(CC)CCNC(=O)c1ccc(NC(=O)Nc2ccc(Oc3ccccc3)cc2)cc1OC	0.14	0.88	0.72	
CCN(CC)CCNC(=O)c1ccc(N(C)C(=O)Nc2ccc(Oc3ccccc3)cc2)cc1OC			0.54	
COc1cc(NC(=O)Nc2ccc(-c3ccccc3)cc2)ccc1C(=O)NCCCN(C)C	1.48		9.1	
COc1cc(NC(=O)Nc2cccc(Nc3ccccc3)c2)ccc1C(=O)NCCCN1CCCCC1	0.0081	0.025		IC50 [2]: 10 µM
COc1cc(NC(=O)c2ccc(Oc3ccccc3)cc2)ccc1C(=O)NCCCN(C)C	1.92			
CCN(CC)CCNC(=O)c1ccc(NC(=O)Nc2ccc(OC(F)(F)F)cc2Br)cc1OC			8.8	
CCN(CC)CCNC(=O)c1ccc(NC(=O)Nc2ccc(OC(F)(F)F)cc2)cc1OC	0.05	0.26	0.15	IC50 [6]: 2.2 µM; IC50 [7]: 6.9 µM; inhibition [8]: 78%; inhibition [9]: 79%; inhibition [10]: 44%; IC50 [2]: > 100 µM; inhibition [11]: 36%; inhibition [12]: 65%; inhibition [13]: 76%; inhibition [14]: 72%; inhibition [15]: 46%; inhibition [16]: 67%; IC50 [17]: 1.3 µM; IC50 [18]: 0.31 µM
COc1cc(NC(=O)c2ccc(-c3ccccc3)cc2)ccc1C(=O)NC1CCN(Cc2ccccc2)CC1	0.13			
CCN(CC)CCNC(=O)c1ccc(NC(=O)Nc2ccc(C(C)=O)cc2)cc1OC			13	
CCN(CC)CCNC(=O)c1ccc(N(C)C(=O)N(C)c2ccc(Oc3ccccc3)cc2)cc1OC			> 100	
CCN(CC)CCN(C)C(=O)c1ccc(NC(=O)Nc2ccc(Oc3ccccc3)cc2)cc1OC			> 100	
CCN1CCCC1CNC(=O)c1ccc(NC(=O)Nc2ccc(Oc3ccccc3)cc2)cc1OC (stereo unspecified)	0.53	3.45		
COc1cc(NC(=O)Nc2cccc(Oc3ccccc3)c2)ccc1C(=O)NCCCN1CCOCC1	0.07	0.11		IC50 [6]: 1.8 µM; IC50 [7]: 1.5 µM; inhibition [8]: 57%; inhibition [10]: 48%; IC50 [2]: > 100 µM; inhibition [11]: 48%; inhibition [14]: 64%; inhibition [16]: 68%; IC50 [17]: 0.67 µM; IC50 [4]: > 100 µM; IC50 [18]: 1.3 µM
CCN(CC)CCNC(=O)c1ccc(NC(=O)Nc2cccc(OC(F)(F)F)c2)cc1OC			2.5	
CCN(CC)CCNC(=O)c1ccc(NC(=O)c2ccc(Oc3ccccc3)cc2)cc1OC	1.97	6.81		
CCN(CC)CCNC(=O)c1ccc(NC(=O)Nc2ccc(SC)cc2)cc1OC			0.96	
CCN(CC)CCNC(=O)c1ccc(NC(=O)Nc2ccc(C(=O)C(F)(F)F)cc2)cc1OC			5.9	
COc1cc(NC(=O)Nc2ccc(Oc3ccccc3)cc2)ccc1C(=O)NCCCN1CCCCC1	0.05			IC50 [2]: 10 µM; IC50 [4]: > 100 µM
